Bioassay records as filed in PubChem BioAssay.
RAD54 inh – RAD54 (human) branch migration inhibition. Q92698. RAD54 Holliday junction branch migration, FAM/BHQ fluorescence. inhibition, % at 10.4 µM. 360,000 tested, 0.14% active;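 active = mean normalized replicate activity at least 40 and at least half of replicates scoring 40 or more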;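 note: 0% = median of neutral control wells and 100% = median of positive control wells; inhibitors cause a drop in the FAM fluorescence signal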
Xi reactivation – reactivates the inactive X chromosome in mouse fibroblasts. XiGFP mouse fibroblasts, % GFP-positive cells imaging, 3 d; cells co-treated with 5-aza-dC sensitizer; scaled so ellipticine positive control = 100%. activation, % at 7.58 µM. 360,000 tested, 0.055% active;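 active = mean normalized replicate activation at least 10% and every replicate at or above 10%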;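 note: 0% = median of on-plate neutral control wells and 100% = ellipticine 6 µM median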
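System: SV40-immortalized XiGFP fibroblast cells, line 68-5-11 / Incubation: 3-day compound exposure, then 15 min fixation at room temperature / Compound: single concentration per compound, delivered by pin transfer / Buffer or medium: DMEM plus 5-aza-dC sensitizer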
Ecoli rRNA inh – selective bacterial rRNA inhibition in E. coli. E. coli WT GFP vs humanized-ribosome RFP mutants, fluorescence, 24 h; stronger effect = lower value; DMSO median 0, no signal -100. AID 720706. GFP signal change (wild-type ribosome), % (no concentration beside the values). 350,000 tested, 1.6% active;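 active = significant combined selectivity score with lowered wild-type GFP, culture density cut under 30%, mutant RFP and density less affected; inactive = any of these conditions unmet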
E-sel inducer – induces E-selectin expression in human endothelial cells. P16581. HUVEC E-selectin immunofluorescence imaging; normalized: neutral wells 0, TNF-alpha wells 100. activation, % at 7.58 µM. 260,000 tested, 0.37% active. AID 686992;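 active = mean E-selectin-positive cell signal at least 10% of the positive control, reached in at least 60% of replicates, without over 20% cell loss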
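assay system = HUVEC, human umbilical vein endothelial cells | input = 3,000 HUVEC seeded per well | medium = EGM-2 growth medium on 0.1% gelatin-coated wells | dosing = one compound dose added by pin transfer | signal = immunofluorescence imaging | read-out basis = % PE-positive cells | control set = TNF-alpha, DMSO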
RAD52 anneal inh – RAD52 (human) annealing inhibition; recombinant RAD52 DNA annealing, FRET fluorescence; inhibition, % at 18.7 µM; 360,000 tested, 0.46% active;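 active = every replicate showing at least 50% inhibition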
Target sequence (P43351 whole entry, looked up): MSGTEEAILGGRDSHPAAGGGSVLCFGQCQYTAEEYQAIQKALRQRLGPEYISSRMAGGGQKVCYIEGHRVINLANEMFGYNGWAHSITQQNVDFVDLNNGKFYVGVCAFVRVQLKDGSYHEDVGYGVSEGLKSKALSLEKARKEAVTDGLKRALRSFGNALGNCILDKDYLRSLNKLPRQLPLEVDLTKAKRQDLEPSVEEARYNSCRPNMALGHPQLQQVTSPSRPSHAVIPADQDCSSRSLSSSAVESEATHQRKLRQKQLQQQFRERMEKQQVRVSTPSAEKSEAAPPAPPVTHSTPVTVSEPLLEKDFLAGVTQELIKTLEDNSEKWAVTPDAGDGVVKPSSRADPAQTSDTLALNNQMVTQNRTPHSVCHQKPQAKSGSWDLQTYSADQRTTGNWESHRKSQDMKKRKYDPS
PglD DTNB – blocks C. jejuni PglD acetyltransferase activity | purified PglD enzyme, DTNB colorimetric CoA detection | AID 602405 | 360,000 tested, 0.098% active | inhibition, % at 12.5 µM; in the data active = inhibition above about 16%, passing the limit was not always enough
Numbers without * were called inactive; . = no result shown; ! = not active in a repeat. Rows were chosen to be rich in hits. Some 2% of all compounds tested hit in one or more screens of this group.

SMILES | RAD54 inh | Xi reactivation | Ecoli rRNA inh | E-sel inducer | RAD52 anneal inh | PglD DTNB
COCCCN(C(=O)c1ccco1)c1nc(-c2ccc(OC)cc2)cs1 | 0 | 0 | -25 | . | -14 | 5
COCC(=O)Nc1ccc2c(c1)C(=O)N(C)C[C@@H](OC)[C@H](C)CN(Cc1cncnc1)[C@@H](C)CO2 | 4 | 1 | -1 | 6 | -2 | -5
COc1ccc(NC(=O)N[C@@H]2CC[C@H](CCNC(=O)CCN3CCCCC3)O[C@@H]2CO)cc1 | 11 | 1 | 0 | 0 | -7 | 0
CC(C)(C)c1csc(NC(=O)Cc2cccs2)n1 | . | 0 | -23* | . | -17 | .
C[C@H]1CCCCO[C@H](CN(C)CC2CCCCC2)[C@@H](C)CN([C@@H](C)CO)C(=O)c2cc(NC(=O)c3ccncc3)ccc2O1 | 7 | 0 | 0 | 0 | 13 | 3
Nc1ccc(N=Nc2ccc(O)cc2)c(N)n1 | . | 0 | -16* | -1 | -7 | .
C[C@H](CO)N1C[C@H](C)[C@H](CN(C)C(=O)Nc2ccc3c(c2)OCO3)Oc2c(NS(=O)(=O)c3ccc(Cl)cc3)cccc2C1=O | -1 | 0 | -12 | 50* | -17 | -1
Cc1nn(-c2ccccc2)cc1/C=N/NC(N)=S | 6 | 0 | -21* | . | -15 | 7
Cc1ccc(S(=O)(=O)N(C)C[C@H]2Oc3ccc(NC(=O)C4CC4)cc3CC(=O)N([C@@H](C)CO)C[C@H]2C)cc1 | -25 | 0 | 2 | 0 | 16 | 4
CCc1ccc2c(CN3CCC(C(=O)OC)CC3)cc(=O)oc2c1 | -12 | 0 | -22* | . | -12 | -2
CCc1cc2c(N3CCN(C(=O)c4ccco4)CC3)ncnc2s1 | 4 | 0 | -30* | 4 | -9 | 4
CC(C)(C)S(=O)(=O)c1cnc(-c2cnccn2)nc1N | -8 | 0 | 16 | 46* | -24 | 0
C[C@H]1CCCCO[C@@H](CN(C)S(=O)(=O)c2ccc(F)cc2)[C@@H](C)CN([C@@H](C)CO)C(=O)c2cc(NS(=O)(=O)c3ccc(F)cc3)ccc2O1 | -6 | 0 | 2 | 0 | . | 4
Cc1nn(-c2ccccc2)c(N)c1Sc1ccccc1[N+](=O)[O-] | . | 0 | -37* | -3 | -4 | .
C(=C\c1ccccc1)/C=N/N1CCN(Cc2ccccc2)CC1 | . | 0 | -25* | 0 | -8 | .
C[C@H]1CN([C@@H](C)CO)C(=O)Cc2cc(NC(=O)C3CC3)ccc2O[C@H]1CN(C)Cc1ccc(Cl)c(Cl)c1 | -14 | 0 | -2 | 0 | -27 | 0
Cc1cc(N2CCOCC2)nc2ccc(NC(=S)NCCN(C)C)cc12 | 30 | 0 | 8 | 0 | 43 | -2
Cc1nn(-c2ccccc2)c(N)c1Sc1cccc([N+](=O)[O-])c1 | 2 | 0 | . | . | . | 7
O=C(NC(=S)N1CCN(C/C=C/c2ccccc2)CC1)c1ccc(Cl)nc1 | -24 | 0 | -49* | . | -18 | 5
Cc1cccc(C)c1NC(=O)CN(C)C(=O)C1CCCCC1 | 5 | 0 | 1 | -1 | 5 | -4
COc1ccc([C@@H]2CC=C(C(=O)O)[C@H](c3ccc(C(C)(C)C)cc3)N2S(=O)(=O)c2ccc(C)cc2)cc1OC | -2 | 0 | -20* | -2 | -18 | -3
O=C(Cc1cccnc1)N1CC(=O)N2[C@H](C1)[C@H](c1ccc(C3=CCCCC3)cc1)[C@@H]2CO | . | 0 | 1 | 0 | -3 | .
CCCC(O)C#Cc1cnc2c(c1)C(=O)N([C@H](C)CO)C[C@H](C)[C@H](CN(C)C(=O)NC1CCCCC1)O2 (stereo partly specified) | -8 | 0 | -1 | 0 | 1 | 0
CN1CCN(C(=O)C[C@@H]2CC[C@@H]3[C@H](COC[C@H](O)CN3C(=O)Nc3ccc(Cl)cc3)O2)CC1 | -8 | 0 | -18* | 0 | -8 | -3
C/C(=N\N1CCN(Cc2ccc(Cl)cc2)CC1)c1ccc(F)cc1 | -2 | 0 | -18* | 0 | -6 | -1
SMILES | RAD54 inh | Xi reactivation | Ecoli rRNA inh | E-sel inducer | RAD52 anneal inh | PglD DTNB
O=C1Nc2cc(C(=O)NCCN3CCCCCC3)ccc2S/C1=C/c1ccccc1F | -7 | 0 | -1 | 0 | -28 | 1
O=C(COC(=O)CC12CC3CC(CC(C3)C1)C2)Nc1cccnc1Cl | . | 0 | -24* | 2 | -9 | .
O=S(=O)(c1ccc(-c2ccccc2)cc1)N1CCN(Cc2ccc(OCCO)cc2)CC1 | -16 | . | . | . | 1 | -3
Cc1noc(C)c1S(=O)(=O)Nc1ccc2c(c1)C(=O)N([C@H](C)CO)C[C@@H](C)[C@H](CN(C)Cc1ccncc1)O2 | 0 | -1 | 0 | 57* | 2 | 6
COc1ccc(S(=O)(=O)Nc2ccc3c(c2)C(=O)N([C@H](C)CO)C[C@H](C)[C@@H](CN(C)S(=O)(=O)c2ccccc2)OCCCC[C@H](C)O3)cc1 | . | 0 | -4 | 0 | -29 | .
COc1ccc(C[C@H]2CCn3cc(nn3)COC[C@@H](C(C)C)NC2=O)cc1 | . | 0 | 1 | 0 | 1 | .
N=c1c2c(-c3ccccc3)c(-c3ccccc3)n(Cc3ccco3)c2ncn1CCCO | 5 | 0 | -52* | 0 | -4 | -2
CN(C)C(=O)C[C@@H]1CC[C@H]2[C@H](COc3ccc(NC(=O)C4CC4)cc3C(=O)N2C)O1 | 1 | 0 | 1 | 0 | 1 | -1
COc1ccc(CSC2=C(C#N)C(=O)NC3(CCCCC3)S2)cc1 | -4 | 0 | -28* | 0 | -19 | 2
O=c1c2c([nH]c3ccccc13)CCCC2 | 0 | . | . | . | . | 1
O=C(COC(=O)c1ccc(Br)o1)Nc1ccc2[nH]c(=O)[nH]c2c1 | 6 | 0 | 6 | 27* | 0 | -2
Cc1cccc(Nc2nnc(-c3ccc(N4CCOCC4)c([N+](=O)[O-])c3)c3ccccc23)c1 | -4 | 0 | -32* | . | -8 | 3
CCOc1ccccc1NC(=O)Cn1c(-c2ccc(Cl)cc2)noc1=O | -10 | 0 | -12 | 3 | -9 | 1
O=C(Nc1cccnc1)c1ccc(Cl)c(S(=O)(=O)N2CCc3ccccc32)c1 | . | 0 | -26* | 2 | -6 | .
COc1ccc2c3c(n(C)c2c1)[C@H](CO)N(Cc1ccncc1)CC31CN(C(=O)C2CCCCC2)C1 | . | 0 | -6 | 0 | -12 | .
